{
  "source": "ChEMBL document CHEMBL4017500",
  "about": "(J Med Chem, 2017)",
  "key": {"[1]": {"test": "Inhibition of bacterial MBP-fused NDM1 expressed in Escherichia coli BL21(DE3) ausing chromacef as substrate preincubated for 20 mins followed by substrate addition measured after 0.3 mins", "set-up": "species or system Bacteria", "summary_of_the_method": "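Preincubated 20 min, then 3 μM substrate (~3×KM) added. A442 followed ~0.3 min at 25 °C. Activity scaled to uninhibited (100%) and no-enzyme (0%) controls, fitted to a Hill-type equation.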"}, "[2]": {"test": "Inhibition of bacterial MBP-fused NDM1 expressed in Escherichia coli BL21(DE3) ausing fluorocillin as substrate preincubated for 20 mins followed by substrate addition measured at 1 sec time interval for 25 mins by fluorescence assay", "set-up": "species or system Bacteria", "summary_of_the_method": "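NDM-1 pre-incubated 20 min with inhibitor (final 100 μM to 1 nM) in 50 mM HEPES pH 7.0 with 2 mM CHAPS. Reaction started with fluorocillin (final 87 nM, below KM), NDM-1 final 25 pM. Fluorescence read at λex/em 495/525 nm, 10 reads over ~25 min.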"}, "[3]": {"molecular_target": "Histone deacetylase 1 (Homo sapiens) (UniProt Q13547)", "sequence (Q13547 whole entry)": "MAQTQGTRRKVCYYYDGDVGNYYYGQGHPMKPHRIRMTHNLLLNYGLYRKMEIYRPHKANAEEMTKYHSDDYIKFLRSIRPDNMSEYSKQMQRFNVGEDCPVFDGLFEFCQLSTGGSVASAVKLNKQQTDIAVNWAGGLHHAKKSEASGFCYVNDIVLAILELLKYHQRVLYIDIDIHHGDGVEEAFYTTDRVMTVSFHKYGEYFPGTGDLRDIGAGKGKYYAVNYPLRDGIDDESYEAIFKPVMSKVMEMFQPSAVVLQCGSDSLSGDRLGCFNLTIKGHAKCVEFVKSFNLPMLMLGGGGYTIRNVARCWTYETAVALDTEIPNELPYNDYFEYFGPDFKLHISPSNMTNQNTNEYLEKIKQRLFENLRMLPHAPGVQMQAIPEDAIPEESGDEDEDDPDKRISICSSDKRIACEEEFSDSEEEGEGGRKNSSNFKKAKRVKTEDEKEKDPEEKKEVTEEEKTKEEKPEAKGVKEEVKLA", "test": "Inhibition of full length human C-terminal FLAG/His-tagged HDAC1 expressed in baculovirus infected sf9 cells at 10 uM using HDAC substrate 3 preincubated for 5 mins followed by substrate addition measured after 30 mins by fluorescence assay", "summary_of_the_method": "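Inhibitor pre-incubated 5 min, then HDAC substrate 3 (20 μM) added, 30 min at 37 °C. Developer added for 15 min at room temperature; fluorescence read at ex/em 360/460 nm. Activity relative to no-inhibitor wells, with 200 μM SAHA as 0%. Run in triplicate.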"}, "[4]": {"molecular_target": "Carbonic anhydrase 2 (Homo sapiens) (UniProt P00918)", "test": "Inhibition of human carbonic anhydrase 2 at 50 to 100 uM using p-nitrophenyl acetate as substrate preincubated for 10 mins followed by substrate addition measured for 15 mins", "summary_of_the_method": "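hCAII (100 nM) in 50 mM HEPES pH 8.0 pre-incubated with inhibitor for 10 min at 30 °C. p-Nitrophenyl acetate (500 μM) then added and absorbance at 405 nm followed 15 min. Activity relative to no-inhibitor wells, with 50 μM benzene sulfonamide as 0%. Run in triplicate.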"}, "Bacteria [5]": {"tested_on": "Bacteria", "test": "Binding affinity to bacterial CoCoNDM-1 expressed in Escherichia coli BL21(DE3) assessed as metal stripping at 1 to 2 equiv after 30 mins by UV-Visible spectroscopic method", "summary_of_the_method": "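Apo-NDM-1 at 300 μM in 50 mM HEPES, 150 mM NaCl, pH 6.8, loaded with 2 molar equiv CoCl2. […] Absorbance read 300–700 nm at 25 °C as difference spectra against buffer blank, normalized at 700 nm.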"}, "Bacteria [6]": {"tested_on": "Bacteria", "test": "Binding affinity to bacterial NDM-1 expressed in Escherichia coli BL21(DE3) assessed as Zn2+ stripping at", "summary_of_the_method": "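NDM-1 (8 μM final) in 50 mM HEPES pH 7.5 mixed with compound at 0–128 μM for 30 min. Then dialyzed 4 h against metal-free 50 mM HEPES pH 7.5. Residual Zn(II) measured by ICP-AES at 213.856 nm.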"}, "Escherichia coli [7]": {"tested_on": "Escherichia coli", "test": "Inhibition of NDM1 in Escherichia coli isolate Ah8.74 assessed as potentiation of imipenem-induced antibacterial activity by measuring imipenem MIC at 100 mg/L after 18 to 20 hrs by broth microdilution assay (reference value: 8 mg/L)"}, "[8]": {"molecular_target": "Metallo-beta-lactamase type 2 (Klebsiella pneumoniae) (UniProt C7C422)", "sequence (C7C422 whole entry)": "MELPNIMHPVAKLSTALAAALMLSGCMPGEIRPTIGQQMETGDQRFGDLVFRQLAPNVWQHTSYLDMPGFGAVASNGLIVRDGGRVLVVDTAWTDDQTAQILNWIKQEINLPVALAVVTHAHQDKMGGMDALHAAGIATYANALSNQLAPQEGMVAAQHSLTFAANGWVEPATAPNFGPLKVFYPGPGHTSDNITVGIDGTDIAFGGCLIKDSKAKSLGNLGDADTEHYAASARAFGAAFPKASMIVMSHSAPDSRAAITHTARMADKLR", "test": "Inhibition of NDM1 in Klebsiella pneumoniae isolate Pd1.48 assessed as potentiation of imipenem-induced antibacterial activity by measuring imipenem MIC at 100 mg/L after 18 to 20 hrs by broth microdilution assay (reference value: 8 mg/L)"}, "[9]": {"molecular_target": "Metallo-beta-lactamase type 2 (Klebsiella pneumoniae) (UniProt C7C422)", "test": "Inhibition of NDM1 in Klebsiella pneumoniae isolate Pd1.55 assessed as potentiation of imipenem-induced antibacterial activity by measuring imipenem MIC at 100 mg/L after 18 to 20 hrs by broth microdilution assay (reference value: 8 mg/L)"}, "[10]": {"molecular_target": "Metallo-beta-lactamase type 2 (Klebsiella pneumoniae) (UniProt C7C422)", "test": "Inhibition of NDM1 in Klebsiella pneumoniae isolate Cm1.62 assessed as potentiation of imipenem-induced antibacterial activity by measuring imipenem MIC at 100 mg/L after 18 to 20 hrs by broth microdilution assay (reference value: 16 mg/L)"}, "Escherichia coli [11]": {"tested_on": "Escherichia coli", "test": "Effect on growth of Escherichia coli isolate Ch8.72 at 100 mg/L after 18 to 20 hrs by broth microdilution assay", "summary_of_the_method": "(§1)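 Mueller-Hinton broth microdilution per CLSI, triplicate. blaNDM-1 clinical isolates grown from OD600 0.1 to 0.224 (~1–2 × 10^8 CFU/mL), diluted 3 μL into 4997 μL MH, and 100 μL added to 100 μL of compound (100 mg/L) alone. Incubated 37 °C for 18–20 h, then scored for growth.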"}, "Escherichia coli [12]": {"tested_on": "Escherichia coli", "test": "Effect on growth of Escherichia coli isolate Ah8.75 at 100 mg/L after 18 to 20 hrs by broth microdilution assay", "summary_of_the_method": "as §1"}, "Klebsiella pneumoniae [13]": {"tested_on": "Klebsiella pneumoniae", "test": "Effect on growth of Klebsiella pneumoniae isolate Pd1.54 at 100 mg/L after 18 to 20 hrs by broth microdilution assay", "summary_of_the_method": "as §1"}, "Klebsiella pneumoniae [14]": {"tested_on": "Klebsiella pneumoniae", "test": "Effect on growth of Klebsiella pneumoniae isolate Pd1.55 at 100 mg/L after 18 to 20 hrs by broth microdilution assay", "summary_of_the_method": "as §1"}, "HEK293": {"tested_on": "HEK293", "test": "Cytotoxicity against HEK293 cells assessed as reduction in cell viability up to 400 uM after 4 to 24 hrs by Cell-titer blue reagent based spectrophotometric assay", "details": "human", "summary_of_the_method": "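HEK293 cells seeded at 10,000/well 12 h before treatment. Exposed to compound or DMSO vehicle for 4 or 24 h in DMEM with 10% serum and penicillin-streptomycin, n=6 per treatment per time point. Cell-Titer Blue added for 1 h, fluorescence read at 536ex/595em. Viability relative to vehicle (=1.0); ANOVA with Tukey post-hoc.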"}},
  "note": "The source made the active and inactive calls. The rule behind the calls is not given here.",
  "data": [
    {"smiles": "Nc1cccc(-c2cc(C(=O)O)nc(C(=O)O)c2)c1", "values": [
      {"measurement": "IC50", "setting": "[1]", "value": 320, "unit": "nM"},
      {"measurement": "IC50", "setting": "[2]", "value": 80, "unit": "nM"},
      {"measurement": "inhibition", "setting": "[3]", "value": "inactive"},
      {"measurement": "inhibition", "setting": "[4]", "value": "< 50", "unit": "%"},
      {"measurement": "Activity", "setting": "Bacteria [5]", "value": "Active"},
      {"measurement": "Activity", "setting": "Bacteria [6]", "value": "inactive"},
      {"measurement": "MIC", "setting": "Escherichia coli [7]", "value": 0.5, "unit": "µg/mL"},
      {"measurement": "MIC", "setting": "[8]", "value": 0.5, "unit": "µg/mL"},
      {"measurement": "MIC", "setting": "[9]", "value": 0.5, "unit": "µg/mL"},
      {"measurement": "MIC", "setting": "[10]", "value": 1, "unit": "µg/mL"},
      {"measurement": "Activity", "setting": "Escherichia coli [11]", "value": "Non-Toxic"},
      {"measurement": "Activity", "setting": "Escherichia coli [12]", "value": "Non-Toxic"},
      {"measurement": "Activity", "setting": "Klebsiella pneumoniae [13]", "value": "Non-Toxic"},
      {"measurement": "Activity", "setting": "Klebsiella pneumoniae [14]", "value": "Non-Toxic"},
      {"measurement": "Activity", "setting": "HEK293", "value": "Non-Toxic"}
    ]}
  ]
}
